Data reported in ChEMBL document CHEMBL5154634, “A Modular Synthetic Route Involving N-Aryl-2-nitrosoaniline Intermediates Leads to a New Series of 3-Substituted Halogenated Phenazine Antibacterial Agents” (J Med Chem, 2021).
Converted amounts (≈) assume the structure as drawn. The source made the active and inactive calls. The calls are words filed in the database; no cut-off is given here.

Columns and labels:
[1] = test system: Staphylococcus epidermidis; assay: Antibacterial activity against methicillin-resistant Staphylococcus epidermidis ATCC 35984 assessed as bacterial growth inhibition incubated for 16 hrs by broth microdilution susceptibility test; format: functional
Procedure, shortened: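 CLSI broth microdilution with 11 twofold dilutions (0.05–50 μM). About 10^5 cells per well from a log-phase culture. DMSO vehicle up to 0.5% v/v. At least three independent experiments.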

[2] = test system: Enterococcus faecalis; assay: Antibacterial activity against Enterococcus faecalis OG1RF ATCC 47077 assessed as bacterial growth inhibition incubated for 16 hrs by broth microdilution susceptibility test; format: functional
[3] = test system: Mycobacterium tuberculosis; assay: Antibacterial activity against Mycobacterium tuberculosis CDC1551 assessed as bacterial growth inhibition incubated for 5 days by luminescence based analysis; format: functional; conditions: CDC1551, 120 h, time 5 day
Procedure, shortened: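 Bioluminescent Mtb-lux CDC1551 reporter grown in Middlebrook 7H9 with 0.05% Tween 80, 10% OADC and kanamycin to OD600 0.4–0.8, then diluted to OD600 0.02. Added to twofold drug dilutions (0.003–200 μM). Incubated 5 days at 37 °C, 5% CO2. Luminescence read against 1% DMSO and 10 μM rifampicin controls to give % growth inhibition. MIC taken from a modified Gompertz fit.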

[4] = test system: HeLa; assay: Cytotoxicity against human HeLa cells assessed as reduction in cell viability incubated for 24 hrs by LDH release assay; format: toxicity, cell-based
Procedure, shortened: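 HeLa cells in DMEM with 10% FBS, treated at 70–80% confluence with 25, 50 and 100 μM for 24 h. LDH in supernatant measured by 30 min reaction at room temperature, then stop solution and absorbance at 490 nm. Controls: 2% Triton X-100 (maximum), medium only, DMSO vehicle. Three independent experiments.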

[5] = test system: J774; assay: Cytotoxicity against mouse J774 cells assessed as reduction in cell viability […] by Alamar blue assay; format: toxicity, cell-based
[6] = test system: HepG2; assay: Cytotoxicity against human HepG2 cells assessed as reduction in cell viability […] by Alamar blue assay; format: toxicity, cell-based
[7] = test system: Staphylococcus aureus; assay: Antibiofilm activity against methicillin-resistant Staphylococcus aureus BAA-1707 biofilms assessed as biofilm eradication incubated for 24 hrs followed by incubation for 24 hrs in fresh medium by Calgary biofilm device assay; format: functional
Procedure, shortened: (§1)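 Calgary biofilm device. Mid-log culture diluted 1000-fold in TSB with 0.5% glucose; biofilms grown on pegs 24 h at 37 °C. Pegs washed and challenged with twofold compound dilutions for 24 h at 37 °C, then moved to fresh medium for 24 h. MBEC is the lowest concentration leaving wells non-turbid. At least three independent experiments.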

[8] = test system: Staphylococcus aureus; assay: Bactericidal activity against methicillin-resistant Staphylococcus aureus BAA-44 planktonic cells assessed as planktonic eradication incubated for 24 hrs followed by incubation for overnight in fresh medium by Calgary biofilm device assay; format: functional
Procedure, shortened: (§2)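 Calgary biofilm device. Biofilms grown 24 h at 37 °C in TSB with 0.5% glucose, then challenged 24 h with twofold compound dilutions. 20 μL of challenge medium transferred into fresh TSB with 0.5% glucose and incubated overnight at 37 °C. MBC is the concentration with no visible turbidity. At least three independent experiments.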

[9] = test system: Staphylococcus aureus; assay: Antibiofilm activity against methicillin-resistant Staphylococcus aureus BAA-44 biofilms assessed as biofilm eradication incubated for 24 hrs followed by incubation for 24 hrs in fresh medium by Calgary biofilm device assay; format: functional; procedure, shortened: as §1
[10] = test system: Staphylococcus epidermidis; assay: Bactericidal activity against methicillin-resistant Staphylococcus epidermidis ATCC 35984 planktonic cells assessed as planktonic eradication incubated for 24 hrs followed by incubation for overnight in fresh medium by Calgary biofilm device assay; format: functional; procedure, shortened: as §2
[11] = test system: Staphylococcus epidermidis; assay: Antibiofilm activity against methicillin-resistant Staphylococcus epidermidis ATCC 35984 biofilms assessed as biofilm eradication incubated for 24 hrs followed by incubation for 24 hrs in fresh medium by Calgary biofilm device assay; format: functional; procedure, shortened: as §1
[12] = test system: Enterococcus faecium; assay: Bactericidal activity against methicillin-resistant vancomycin-resistant Enterococcus faecium ATCC 700221 planktonic cells assessed as planktonic eradication incubated for 24 hrs followed by incubation for overnight in fresh medium by Calgary biofilm device assay; format: functional; procedure, shortened: as §2
[13] = test system: Enterococcus faecium; assay: Antibiofilm activity against methicillin-resistant vancomycin-resistant Enterococcus faecium ATCC 700221 biofilms assessed as biofilm eradication incubated for 24 hrs followed by incubation for 24 hrs in fresh medium by Calgary biofilm device assay; format: functional; procedure, shortened: as §1
[14] = test system: Enterococcus faecalis; assay: Bactericidal activity against […] Enterococcus faecalis OG1RF ATCC 47077 planktonic cells assessed as planktonic eradication incubated for 24 hrs followed by incubation for overnight in fresh medium by Calgary biofilm device assay; format: functional
Procedure, shortened: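 Calgary biofilm device in BHI. Biofilms grown 24 h at 37 °C and challenged 24 h with twofold compound dilutions. Challenge medium subcultured 1:10 into fresh BHI overnight at 37 °C. MBC is the concentration with no turbidity. At least three independent experiments.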

[15] = test system: Enterococcus faecalis; assay: Antibiofilm activity against Enterococcus faecalis OG1RF ATCC 47077 biofilms assessed as biofilm eradication incubated for 24 hrs followed by incubation for 24 hrs in fresh medium by Calgary biofilm device assay; format: functional
Procedure, shortened: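 Calgary biofilm device. Biofilms grown 24 h at 37 °C in BHI from mid-log culture diluted 1000-fold. Pegs washed and then challenged 24 h with twofold serial dilutions. Pegs moved to fresh BHI for 24 h recovery. MBEC = lowest concentration leaving no turbidity; at least three independent experiments.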

[16] = test system: Erythrocyte; assay: Hemolytic activity against human RBC at 200 uM measured after 1 hr; format: toxicity, cell-based
Procedure, shortened: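 2% hRBCs exposed to compound at 200 μM final, added from DMSO stock, for 1 h at 37 °C. Supernatant OD read at 405 nm. Hemolysis normalized between DMSO (0%) and Triton X (100%); three independent experiments.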

[17] = test system: Staphylococcus aureus; assay: Induction of iron starvation in methicillin-resistant Staphylococcus aureus BAA-1707 biofilms assessed as upregulation of sfaA gene expression at 1 uM incubated for 4 hrs by RT-qPCR analysis; format: functional
Procedure, shortened: (§3)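 MRSA BAA-1707 grown in TSB with 0.5% glucose to OD600 ~0.8–1.0, then biofilms formed 20 h at 37 °C statically in gelatin-coated 24-well plates. Biofilms treated 4 h at 37 °C with compound (1 μM or 1/10 MBEC) or DMSO vehicle. RNA extracted; only RIN ≥7 samples used. One-step SYBR RT-qPCR; ΔCT normalised to ptaA. Three independent experiments.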

[18] = test system: Staphylococcus aureus; assay: Induction of iron starvation in methicillin-resistant Staphylococcus aureus BAA-1707 biofilms assessed as upregulation of sfaA gene expression at 1/10XMBEC incubated for 4 hrs by RT-qPCR analysis; format: functional; procedure, shortened: as §3
[19] = test system: Staphylococcus aureus; assay: Induction of iron starvation in methicillin-resistant Staphylococcus aureus BAA-1707 biofilms assessed as upregulation of sbnC gene expression at 1 uM incubated for 4 hrs by RT-qPCR analysis; format: functional; procedure, shortened: as §3
[20] = test system: Staphylococcus aureus; assay: Induction of iron starvation in methicillin-resistant Staphylococcus aureus BAA-1707 biofilms assessed as upregulation of sbnC gene expression at 1/10XMBEC incubated for 4 hrs by RT-qPCR analysis; format: functional; procedure, shortened: as §3
[21] = test system: Staphylococcus aureus; assay: Induction of iron starvation in methicillin-resistant Staphylococcus aureus BAA-1707 biofilms assessed as upregulation of isdB gene expression at 1 uM incubated for 4 hrs by RT-qPCR analysis; format: functional; procedure, shortened: as §3
[22] = test system: Staphylococcus aureus; assay: Induction of iron starvation in methicillin-resistant Staphylococcus aureus BAA-1707 biofilms assessed as upregulation of isdB gene expression at 1/10XMBEC incubated for 4 hrs by RT-qPCR analysis; format: functional; procedure, shortened: as §3
[23] = test system: Staphylococcus aureus; assay: Induction of iron starvation in methicillin-resistant Staphylococcus aureus BAA-1707 biofilms assessed as upregulation of MW0695 gene expression at 1 uM incubated for 4 hrs by RT-qPCR analysis; format: functional; procedure, shortened: as §3
[24] = test system: Staphylococcus aureus; assay: Induction of iron starvation in methicillin-resistant Staphylococcus aureus BAA-1707 biofilms assessed as upregulation of MW0695 gene expression at 1/10XMBEC incubated for 4 hrs by RT-qPCR analysis; format: functional; procedure, shortened: as §3
[25] = Dissociation constant, pKa of the compound at 125 uM by UV-vis spectrophotometric analysis; format: physicochemical; conditions: 125 µM
Procedure, shortened: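 Compound at 125 μM final in phosphate buffers (KH₂PO₄/Na₂HPO₄) in 1:1 water/methanol, pH 4.07–9.66; ammonium hydroxide added for pH above 9.80. UV-vis scans 200–800 nm to find λmax of phenol and phenolate forms. Absorbance at each λmax plotted against pH.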

[26] = test system: Staphylococcus aureus; assay: Antibacterial activity against methicillin-resistant Staphylococcus aureus clinical isolate 1 assessed as bacterial growth inhibition; format: functional
[27] = test system: Staphylococcus aureus; assay: Antibacterial activity against methicillin-resistant Staphylococcus aureus clinical isolate 2 assessed as bacterial growth inhibition; format: functional
[28] = test system: Staphylococcus aureus; assay: Antibacterial activity against methicillin-resistant Staphylococcus aureus 129 assessed as bacterial growth inhibition; format: functional
[29] = test system: Staphylococcus aureus; assay: Antibacterial activity against methicillin-resistant Staphylococcus aureus 147 assessed as bacterial growth inhibition; format: functional
[30] = test system: Staphylococcus aureus; assay: Antibacterial activity against methicillin-resistant Staphylococcus aureus 138 assessed as bacterial growth inhibition; format: functional
[31] = test system: Staphylococcus aureus; assay: Antibacterial activity against methicillin-resistant Staphylococcus aureus 156 assessed as bacterial growth inhibition; format: functional

Oc1c(Br)cc(Br)c2nc3ccccc3nc12 showed an MIC [1] of 2.35 µM (≈ 0.832 µg/mL), an MIC [2] of 12.5 µM (≈ 4.43 µg/mL) and an MIC [3] of 13.7 µM (≈ 4.85 µg/mL). The IC50 [4] was over 100 µM, the IC50 [5] was over 100 µM and the IC50 [6] was over 100 µM. It also gave an MBEC [7] of 100 µM, an MBC [8] of 37.5 µM (≈ 13.3 µg/mL) and an MBEC [9] of 75 µM. The MBC [10] was 25 µM (≈ 8.85 µg/mL), the MBEC [11] was 50 µM and the MBC [12] was 18.8 µM (≈ 6.66 µg/mL). It also gave an MBEC [13] of 12.5 µM, an MBC [14] of 25 µM (≈ 8.85 µg/mL) and an MBEC [15] of over 200 µM. For the same molecule, the Activity [16] was “<= 1%”, the Activity [17] was “Active” and the Activity [18] was “Active”. The Activity [19] was “Active”, the Activity [20] was “Active” and the Activity [21] was “Active”. The Activity [22] was “Active”, the Activity [23] was “Active” and the Activity [24] was “Active”. The pKa [25] was 7.12, the MIC [26] was 1.25 µM (≈ 0.443 µg/mL) and the MIC [27] was 1.25 µM (≈ 0.443 µg/mL). It also gave an MIC [28] of 1.25 µM (≈ 0.443 µg/mL), an MIC [29] of 1.25 µM (≈ 0.443 µg/mL) and an MIC [30] of 1.25 µM (≈ 0.443 µg/mL). For the same molecule, the MIC [31] was 1.25 µM (≈ 0.443 µg/mL).
